Results on ten compounds are retold here after publication PMC4883002 (Environmental science & technology, 2016).

Structures can show the parent of a compound that is named as a salt.

In test [1] the target is human serum albumin (HSA) Site I (Homo sapiens, UniProt P02768). The experiment in a line: Displacement of the Site I-selective fluorescent probe DNSA from HSA. The note with it: for Site I binding (DNSA displacement), result in words: 10 µM HSA, 20 µM DNSA, pH 7.4, 25°C, numeric EC50 values only in Figures 4-6; for fluorescence of the site I probe, DNSA: at higher concentrations of ligand. It counts as binding. In outline:
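Fatty acid- and globulin-free HSA in 0.1 M potassium phosphate, pH 7.4, with DNSA probe and increasing ligand concentrations (DMSO stocks; final DMSO <0.8% v/v; DMSO-only controls). Fluorescence read after 5 min at 25°C, ex 350/em 460 nm. Triplicates, each averaging six readings, as % of control.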

In test [2] the test system is HSA. As to conditions: cited from earlier work.
For test [3], the system named is HSA. The note with it: cited from earlier work. The source holds these as a separate data set.
A further test relates to human serum albumin. The note with it: HSA binding, previously published; cited from earlier work.

Sequence of human serum albumin (HSA) Site I (P02768 25-609): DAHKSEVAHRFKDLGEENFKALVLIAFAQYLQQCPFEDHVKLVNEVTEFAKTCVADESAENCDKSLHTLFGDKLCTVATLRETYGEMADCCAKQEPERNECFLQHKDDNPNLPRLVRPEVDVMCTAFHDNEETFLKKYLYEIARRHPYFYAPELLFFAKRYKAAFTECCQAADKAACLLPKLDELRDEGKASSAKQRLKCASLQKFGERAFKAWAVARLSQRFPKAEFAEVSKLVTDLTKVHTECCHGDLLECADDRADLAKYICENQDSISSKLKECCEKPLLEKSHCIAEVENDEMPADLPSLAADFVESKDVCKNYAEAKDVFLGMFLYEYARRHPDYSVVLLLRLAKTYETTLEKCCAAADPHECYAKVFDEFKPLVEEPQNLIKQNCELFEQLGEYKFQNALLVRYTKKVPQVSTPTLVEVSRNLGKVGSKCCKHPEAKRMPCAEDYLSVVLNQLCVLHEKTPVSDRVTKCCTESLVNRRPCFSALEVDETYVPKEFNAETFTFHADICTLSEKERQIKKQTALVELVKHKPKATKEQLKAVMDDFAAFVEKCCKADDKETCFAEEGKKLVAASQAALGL

Turning to `Oc1ccc(-c2ccc(Cl)cc2)cc1` [4’-OH-PCB 3], the “Site I binding (DNSA displacement), result in words” value (shortened to “Site I binding (DNSA displacement)”) in test [1] is “significant binding”.
`Oc1ccc(-c2cc(Cl)ccc2Cl)cc1` [4’-OH-PCB 9]: the “Site I binding (DNSA displacement)” value in test [1] is on record as “no significant binding”.
`O=S(=O)(O)Oc1ccc(-c2ccc(Cl)cc2)cc1` [4’-PCB 3 sulfate]: the “Site I binding (DNSA displacement)” value in test [1] is reported as “significant binding”.
Take `O=S(=O)(O)Oc1ccc(-c2ccc(Cl)c(Cl)c2)cc1` [4’-PCB 12 sulfate]: the “Site I binding (DNSA displacement)” value in test [1] was “no significant binding”.
On to `O=S(=O)(O)Oc1ccc(-c2ccc(Cl)c(Cl)c2)c(Cl)c1` [4’-PCB 33 sulfate], for which the “fluorescence of the site I probe, DNSA” value in test [1] was “increased”.
Regarding `O=S(=O)(O)Oc1ccc(-c2ccc(Cl)c(Cl)c2)cc1Cl` [4’-PCB 35 sulfate], in test [1], the “Site I binding (DNSA displacement)” value is recorded as “lack of interaction” and the “fluorescence of the site I probe, DNSA” value is listed as “increased”.
With `Clc1ccc(-c2cc(Cl)c(Cl)cc2Cl)cc1Cl` [PCB 118], in the test on HSA [2], the “binding to Site II” value is on record as “no binding” and the “binding to Sudlow Site I” value is listed as “bound with high affinity”.
In the case of `Clc1cc(Cl)c(-c2cc(Cl)c(Cl)cc2Cl)cc1Cl` [PCB 153], in the test with HSA [2], the “binding to Site II” value was “no binding” and the “binding to Sudlow Site I” value is listed as “bound with high affinity”. The HSA binding site entry in the test on HSA [3] is on record as “bound to a single site of HSA, Sudlow Site II”.
As for `Clc1ccc(-c2cc(Cl)c(Cl)c(Cl)c2)cc1Cl` [compound 126], in the test with HSA [2], the “binding to Site II” value was “no binding” and the “binding to Sudlow Site I” value is “bound with high affinity”.
As for `O=C(O)c1ccccc1Nc1cccc(C(F)(F)F)c1` [flufenamic acid], the Ka in the test with human serum albumin was 156000 M⁻¹.
